Calls of active or inactive are those of the source. The calls are words filed in the database; no cut-off is given here.
Experiments:
Human alphaherpesvirus 1 [1] = assay: Antiviral activity against HSV1 infected in african green monkey Vero cells by SRB assay; format: functional, organism-based; conditions: Human alphaherpesvirus 1, Vero
Procedure, shortened: (§1)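 Screening: Vero monolayers, infected or uninfected, were treated with a range of compound concentrations. Antiviral activity was read by sulforhodamine B (SRB) staining, and EC50 was taken as the concentration giving 50% efficacy.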

[2] = Selectivity index, ratio of CC50 for african green monkey Vero cells to EC50 in Poliovirus; format: toxicity, cell-based; conditions: read-out: Ratio CC50/EC50
Procedure, shortened: (§2)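 SI was derived from the SRB-based CC50 in Vero cells and the SRB-based EC50 against each virus.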

[3] = Selectivity index, ratio of CC50 for african green monkey Vero cells to EC50 in HSV1; procedure, shortened: as §2
Enterovirus C [4] = assay: Antiviral activity against Poliovirus infected in african green monkey Vero cells by SRB assay; format: functional, organism-based; procedure, shortened: as §1
[5] = Cytotoxicity against african green monkey Vero cells after 72 hrs by SRB assay; format: cell-based; conditions: chlorocebus sabaeus
Procedure, shortened: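 Uninfected Vero cells were exposed to compound for 72 h and viability was measured by SRB assay. CC50 is the concentration giving 50% cytotoxicity.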

Human alphaherpesvirus 1 [6] = assay: Antiviral activity against 1 hr compound pretreated HSV1 infected in african green monkey Vero cells assessed as inhibition of viral replication measured after 48 to 72 hrs; format: functional, organism-based
Procedure, shortened: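 HSV-1 was mixed with compound for 1 h before being added to Vero cells. The mixture infected the cells for 1 h at 37 °C in 5% CO2. The monolayer was washed with PBS and overlaid with DMEM containing carboxymethylcellulose. After 48 or 72 h at 37 °C, cells were fixed with 10% formaldehyde and stained with 0.5% crystal violet, and plaques were counted.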

Enterovirus C [7] = assay: Antiviral activity against 1 hr compound pretreated Poliovirus infected in african green monkey Vero cells assessed as reduction of plaque formation at 6.6 uM after 48 to 72 hrs by virus yield inhibition assay; format: functional; set-up: scale not given: the % may be the effect or the level left
Enterovirus C [8] = assay: Antiviral activity against Poliovirus infected in african green monkey Vero cells assessed as reduction of plaque formation at 6.6 uM treated during viral infection measured after 48 to 72 hrs by virus yield inhibition assay; format: functional; set-up: scale not given: the % may be the effect or the level left
Procedure, shortened: (§3)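 Compound was diluted from DMSO into serum-free DMEM and added together with virus to PBS-washed Vero monolayers for 1 h at 37 °C in 5% CO2. Unadsorbed virus was removed, and cells were washed with PBS and overlaid with DMEM plus 0.5% carboxymethylcellulose. After 48 or 72 h, cells were fixed with 10% formaldehyde, stained with 0.5% crystal violet and plaques counted.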

Enterovirus C [9] = assay: Antiviral activity against Poliovirus infected in african green monkey Vero cells assessed as reduction of plaque formation at 0.825 uM treated during viral infection measured after 48 to 72 hrs by virus yield inhibition assay; format: functional; set-up: scale not given: the % may be the effect or the level left; procedure, shortened: as §3
Enterovirus C [10] = assay: Antiviral activity against Poliovirus infected in african green monkey Vero cells assessed as reduction of plaque formation at 1.65 uM treated 1 hr after viral infection measured after 48 to 72 hrs by virus yield inhibition assay; format: functional; set-up: scale not given: the % may be the effect or the level left
Procedure, shortened: (§4)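 PBS-washed Vero monolayers were infected for 1 h. Unadsorbed virus was removed, cells were washed, and compound was then added at various concentrations in DMEM with 0.5% carboxymethylcellulose. After 48 or 72 h at 37 °C, cells were fixed with 10% formaldehyde, stained with 0.5% crystal violet and plaques counted.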

Enterovirus C [11] = assay: Antiviral activity against 1 hr compound pretreated Poliovirus infected in african green monkey Vero cells assessed as reduction of plaque formation at 0.825 uM after 48 to 72 hrs by virus yield inhibition assay; format: functional; set-up: scale not given: the % may be the effect or the level left
Enterovirus C [12] = assay: Antiviral activity against Poliovirus infected in african green monkey Vero cells assessed as reduction of plaque formation at 0.825 uM treated 1 hr after viral infection measured after 48 to 72 hrs by virus yield inhibition assay; format: functional; set-up: scale not given: the % may be the effect or the level left; procedure, shortened: as §4
Enterovirus C [13] = assay: Antiviral activity against Poliovirus infected in african green monkey Vero cells assessed as reduction of plaque formation at 3.3 uM treated 1 hr after viral infection measured after 48 to 72 hrs by virus yield inhibition assay; format: functional; set-up: scale not given: the % may be the effect or the level left; procedure, shortened: as §4
Enterovirus C [14] = assay: Antiviral activity against Poliovirus infected in 1 hr compound pretreated african green monkey Vero cells assessed as reduction of plaque formation at 6.6 uM measured after 48 to 72 hrs by virus yield inhibition assay; format: functional; set-up: scale not given: the % may be the effect or the level left
Procedure, shortened: (§5)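 Compound was dissolved in DMSO, diluted in serum-free DMEM and added to PBS-washed Vero monolayers for 1 h at 37 °C in 5% CO2. Unbound compound was removed and cells were washed and then infected for 1 h. Unadsorbed virus was removed, and cells were washed and overlaid with DMEM plus 0.5% carboxymethylcellulose. After 48 or 72 h, cells were fixed with formaldehyde, stained with crystal violet and plaques counted.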

Enterovirus C [15] = assay: Antiviral activity against 1 hr compound pretreated Poliovirus infected in african green monkey Vero cells assessed as reduction of plaque formation at 1.65 uM after 48 to 72 hrs by virus yield inhibition assay; format: functional; set-up: scale not given: the % may be the effect or the level left
Enterovirus C [16] = assay: Antiviral activity against Poliovirus infected in african green monkey Vero cells assessed as reduction of plaque formation at 3.3 uM treated during viral infection measured after 48 to 72 hrs by virus yield inhibition assay; format: functional; set-up: scale not given: the % may be the effect or the level left; procedure, shortened: as §3
Enterovirus C [17] = assay: Antiviral activity against Poliovirus infected in african green monkey Vero cells assessed as reduction of plaque formation at 1.65 uM treated during viral infection measured after 48 to 72 hrs by virus yield inhibition assay; format: functional; set-up: scale not given: the % may be the effect or the level left; procedure, shortened: as §3
Enterovirus C [18] = assay: Antiviral activity against Poliovirus infected in 1 hr compound pretreated african green monkey Vero cells assessed as reduction of plaque formation at 1.65 uM measured after 48 to 72 hrs by virus yield inhibition assay; format: functional; set-up: scale not given: the % may be the effect or the level left; procedure, shortened: as §5
Enterovirus C [19] = assay: Antiviral activity against Poliovirus infected in 1 hr compound pretreated african green monkey Vero cells assessed as reduction of plaque formation at 3.3 uM measured after 48 to 72 hrs by virus yield inhibition assay; format: functional; set-up: scale not given: the % may be the effect or the level left; procedure, shortened: as §5
Enterovirus C [20] = assay: Antiviral activity against 1 hr compound pretreated Poliovirus infected in african green monkey Vero cells assessed as reduction of plaque formation at 3.3 uM after 48 to 72 hrs by virus yield inhibition assay; format: functional; set-up: scale not given: the % may be the effect or the level left
Enterovirus C [21] = assay: Antiviral activity against Poliovirus infected in african green monkey Vero cells assessed as reduction of plaque formation at 6.6 uM treated 1 hr after viral infection measured after 48 to 72 hrs by virus yield inhibition assay; format: functional; set-up: scale not given: the % may be the effect or the level left; procedure, shortened: as §4
Enterovirus C [22] = assay: Antiviral activity against Poliovirus infected in 1 hr compound pretreated african green monkey Vero cells assessed as reduction of plaque formation at 0.825 uM measured after 48 to 72 hrs by virus yield inhibition assay; format: functional; set-up: scale not given: the % may be the effect or the level left; procedure, shortened: as §5

| SMILES | EC50 (Human alphaherpesvirus 1 [1]) [µM] | Ratio CC50/EC50 [3] | EC50 (Enterovirus C [4]) [µM] | CC50 at 72 h [5] [µM] | also measured |
| --- | --- | --- | --- | --- | --- |
| CN(C)c1ccc(/C=N/NC(=O)c2cc3c([nH]c4ccccc43)c(-c3ccccc3)n2)cc1 | 1.85 | 629.5 | 0.87 | 1160 | selectivity ratio [2]: 1340 |
| COc1ccc(-c2nc(C(=O)N/N=C/c3ccc(N(C)C)cc3)cc3c2[nH]c2ccccc23)cc1 | > 100 | – | > 100 | – | – |
| O=C(N/N=C/c1ccccc1)c1cc2c([nH]c3ccccc32)c(-c2ccc(O)cc2)n1 | > 100 | – | 1.03 | 1240 | selectivity ratio [2]: 1200 |
| COc1ccc(/C=N/NC(=O)c2cc3c([nH]c4ccccc43)c(-c3ccc(OC)cc3)n2)cc1 | > 100 | – | > 100 | – | – |
| COc1ccc(/C=N/NC(=O)c2cc3c([nH]c4ccccc43)c(-c3ccccc3)n2)cc1 | 0.47 | 2446.8 | 0.87 | 1150 | Activity (Human alphaherpesvirus 1 [6]): inactive; selectivity ratio [2]: 1320 |
| O=C(N/N=C/c1ccc([N+](=O)[O-])cc1)c1cc2c([nH]c3ccccc32)c(-c2ccc(O)cc2)n1 | 86.5 | 2.3 | > 100 | 200 | – |
| O=C(N/N=C/c1ccccc1)c1cc2c([nH]c3ccccc32)c(-c2ccc([N+](=O)[O-])cc2)n1 | > 100 | – | > 100 | – | – |
| O=C(N/N=C/c1ccccc1Cl)c1cc2c([nH]c3ccccc32)c(-c2ccc(O)cc2)n1 | 41.2 | 0.7 | > 100 | 29.8 | – |
| COc1ccc(/C=N/NC(=O)c2cc3c([nH]c4ccccc43)c(-c3cccc([N+](=O)[O-])c3)n2)cc1 | > 100 | – | > 100 | – | – |
| COc1ccc(/C=N/NC(=O)c2cc3c([nH]c4ccccc43)c(-c3ccc(O)cc3)n2)cc1 | 22.9 | 35 | > 100 | 803 | – |
| COc1ccc(/C=N/NC(=O)c2cc3c([nH]c4ccccc43)c(-c3ccc([N+](=O)[O-])cc3)n2)cc1 | > 100 | – | > 100 | – | – |
| CN(C)c1ccc(/C=N/NC(=O)c2cc3c([nH]c4ccccc43)c(-c3cccc([N+](=O)[O-])c3)n2)cc1 | 73.2 | 14.3 | > 100 | 1050 | – |
| O=C(N/N=C/c1ccccc1Cl)c1cc2c([nH]c3ccccc32)c(-c2ccccc2)n1 | > 100 | – | > 100 | – | – |
| CN(C)c1ccc(/C=N/NC(=O)c2cc3c([nH]c4ccccc43)c(-c3ccc(O)cc3)n2)cc1 | > 100 | – | 2.67 | 900 | Activity (Enterovirus C [7]): 0%; selectivity ratio [2]: 337; Activity (Enterovirus C [8]): 0%; Activity (Enterovirus C [9]): 0%; Activity (Enterovirus C [10]): 32%; Activity (Enterovirus C [11]): 0%; Activity (Enterovirus C [12]): 0%; Activity (Enterovirus C [13]): 66.3%; Activity (Enterovirus C [14]): 0%; Activity (Enterovirus C [15]): 0%; Activity (Enterovirus C [16]): 0%; Activity (Enterovirus C [17]): 0%; Activity (Enterovirus C [18]): 0%; Activity (Enterovirus C [19]): 0%; Activity (Enterovirus C [20]): 0%; Activity (Enterovirus C [21]): 88.3%; Activity (Enterovirus C [22]): 0% |
| O=C(N/N=C/c1ccc([N+](=O)[O-])cc1)c1cc2c([nH]c3ccccc32)c(-c2ccccc2)n1 | > 100 | – | > 100 | – | – |
| O=C(N/N=C/c1ccccc1)c1cc2c([nH]c3ccccc32)c(-c2ccccc2)n1 | > 100 | – | 1.95 | 777 | selectivity ratio [2]: 398 |
| CN(C)c1ccc(/C=N/NC(=O)c2cc3c([nH]c4ccccc43)c(-c3ccc([N+](=O)[O-])cc3)n2)cc1 | > 100 | – | > 100 | – | – |
| COc1ccc(-c2nc(C(=O)N/N=C/c3ccccc3)cc3c2[nH]c2ccccc23)cc1 | > 100 | – | > 100 | – | – |
| COc1ccc(-c2nc(C(=O)N/N=C/c3ccc([N+](=O)[O-])cc3)cc3c2[nH]c2ccccc23)cc1 | > 100 | – | > 100 | – | – |

Reference: ChEMBL document CHEMBL1155348, “Synthesis and antiviral activity of beta-carboline derivatives bearing a substituted carbohydrazide at C-3 against poliovirus and herpes simplex virus (HSV-1)” (Eur J Med Chem, 2009)
